Assay results taken from ChEMBL document CHEMBL2375264, “Potent naphthoquinones against antimony-sensitive and -resistant Leishmania parasites: synthesis of novel α- and nor-α-lapachone-based 1,2,3-triazoles by copper-catalyzed azide-alkyne cycloaddition” (Eur J Med Chem, 2013).

Assays:
[1] = test system: Leishmania amazonensis; assay: Ratio of potassium antimonyl tartrate IC50 to compound IC50 for antimony-sensitive Leishmania amazonensis MHOM/BR/1989/BA199 promastigote infected in Swiss mouse peritoneal macrophages; type: functional
[2] = test system: Leishmania infantum; assay: Ratio of potassium antimonyl tartrate IC50 to compound IC50 for antimony-sensitive Leishmania infantum MCAN/BR/2002/BH400 promastigote infected in Swiss mouse peritoneal macrophages; type: functional
[3] = Selectivity index, ratio of CC50 for Swiss mouse peritoneal macrophages to IC50 for antimony-sensitive Leishmania amazonensis MHOM/BR/1989/BA199 promastigote; type: functional
How it was run: (§1)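 SI = CC50 / IC50. CC50 is from Swiss mouse peritoneal macrophages, read by MTT after lavage and 1 h adherence. […] Promastigotes grown in α-MEM with 10% heat-inactivated FBS, hemin and biopterin, pH 7.0, 25 °C. DMSO ≤0.2% final. Triplicate.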

[4] = Selectivity index, ratio of CC50 for Swiss mouse peritoneal macrophages to IC50 for antimony-sensitive Leishmania infantum MCAN/BR/2002/BH400 promastigote; type: functional; how it was run: as §1
[5] = Cytotoxicity against Swiss mouse peritoneal macrophages after 24 hrs by MTT assay; type: cell-based, Peritoneal macrophage cell
How it was run: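 Macrophages from peritoneal lavage of Swiss mice with cold FBS-free RPMI-1640. Cells seeded at 4.0 × 10⁶/mL, adhered 1 h, non-adherent cells washed off. Compounds were DMSO stocks diluted in medium over a concentration range, final DMSO ≤0.2%. Viability read by MTT (5 mg/mL solution, 4 h further incubation). CC50 taken as the 50% cytotoxic concentration.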

[6] = test system: Leishmania amazonensis; assay: Antileishmanial activity against antimony-resistant Leishmania amazonensis MHOM/BR/1989/BA199 promastigote infected in Swiss mouse peritoneal macrophages after 72 hrs; type: functional, organism-based; conditions: MHOM/BR/1989/BA199, 72 h
How it was run: (§2)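 Promastigotes of Sb(III)-sensitive and -resistant lines (resistant to Sb(III) up to 2700), maintained at 25 °C, pH 7.0, in α-MEM with 10% heat-inactivated FBS, kanamycin, ampicillin, L-glutamine, hemin and biopterin. Drugs dissolved in DMSO, diluted in α-MEM across a concentration range, final DMSO ≤0.2%.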

[7] = test system: Leishmania amazonensis; assay: Antileishmanial activity against antimony-sensitive Leishmania amazonensis MHOM/BR/1989/BA199 promastigote infected in Swiss mouse peritoneal macrophages after 72 hrs; type: functional, organism-based; conditions: MHOM/BR/1989/BA199, 72 h; how it was run: as §2
[8] = test system: Leishmania infantum; assay: Antileishmanial activity against antimony-resistant Leishmania infantum MCAN/BR/2002/BH400 promastigote infected in Swiss mouse peritoneal macrophages after 72 hrs; type: functional, organism-based; conditions: MCAN/BR/2002/BH400, 72 h; how it was run: as §2
[9] = test system: Leishmania infantum; assay: Antileishmanial activity against antimony-sensitive Leishmania infantum MCAN/BR/2002/BH400 promastigote infected in Swiss mouse peritoneal macrophages after 72 hrs; type: functional, organism-based; conditions: MCAN/BR/2002/BH400, 72 h; how it was run: as §2
[10] = Selectivity index, ratio of CC50 for Swiss mouse peritoneal macrophages to IC50 for antimony-resistant Leishmania amazonensis MHOM/BR/1989/BA199 promastigote; type: functional
How it was run: (§3)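 SI = CC50/IC50. CC50 comes from Swiss mouse peritoneal macrophages, harvested by lavage with cold RPMI-1640 lacking FBS. Cells seeded at 4.0 × 10⁶/mL, allowed to adhere 1 h, then washed free of non-adherent cells. Viability read by MTT (5 mg/mL stock, 4 h).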

[11] = Selectivity index, ratio of CC50 for Swiss mouse peritoneal macrophages to IC50 for antimony-resistant Leishmania infantum MCAN/BR/2002/BH400 promastigote; type: functional; how it was run: as §3

| Compound | Ratio IC50 [1] | Ratio IC50 [2] | Ratio CC50/IC50 [3] | Ratio CC50/IC50 [4] | CC50 at 24 h [5] | IC50 [6] | IC50 [7] | IC50 [8] | IC50 [9] | Ratio CC50/IC50 [10] | Ratio CC50/IC50 [11] |
| --- | --- | --- | --- | --- | --- | --- | --- | --- | --- | --- | --- |
| O=C1C=C(n2cc(-c3ccc([N+](=O)[O-])cc3)nn2)C(=O)c2ccccc21 | 2.2 | 2 | <0.5 | <0.5 | 50 µM | > 100 µM | > 100 µM | > 100 µM | > 100 µM | – | – |
| CC1(C)OC2=C(C(=O)C(=O)c3ccccc32)C1n1cc(-c2ccc([N+](=O)[O-])cc2)nn1 (stereo unspecified) | 23 | 15.5 | 0.98 | 1.03 | 3.35 µM | 2.95 µM | 3.41 µM | 3.28 µM | 3.25 µM | 1.35 | 1.02 |
| COc1ccc(-c2cn(C3C4=C(OC3(C)C)c3ccccc3C(=O)C4=O)nn2)cc1 (stereo unspecified) | 23 | 15.5 | 1.13 | 0.78 | 4.36 µM | 2.49 µM | 3.87 µM | 5.39 µM | 5.57 µM | 1.75 | 0.81 |
| Cc1ccc(-c2cn(C3C4=C(OC3(C)C)c3ccccc3C(=O)C4=O)nn2)cc1 (stereo unspecified) | 23 | 15.5 | 0.87 | 0.98 | 3.31 µM | 3.49 µM | 3.8 µM | 3.1 µM | 3.38 µM | 0.95 | 1.07 |
| CC1(C)CC(n2cc(C3CCCCC3)nn2)C2=C(O1)C(=O)c1ccccc1C2=O (stereo unspecified) | – | – | 0.93 | 3.8 | 8.59 µM | 1.9 µM | 9.23 µM | 2.24 µM | 2.26 µM | 4.52 | 3.83 |
| CCCCCc1cn(C2CC(C)(C)OC3=C2C(=O)c2ccccc2C3=O)nn1 (stereo unspecified) | – | – | 1.15 | 3.38 | 6.89 µM | 1.95 µM | 6 µM | 2.2 µM | 2.04 µM | 3.53 | 3.13 |
| CCCc1cn(C2CC(C)(C)OC3=C2C(=O)c2ccccc2C3=O)nn1 (stereo unspecified) | – | – | 3.38 | 2.5 | 14.8 µM | 8.04 µM | 4.37 µM | 3.43 µM | 5.9 µM | 1.83 | 4.31 |
| CCC(C)(O)c1cn(C2CC(C)(C)OC3=C2C(=O)c2ccccc2C3=O)nn1 (stereo unspecified) | – | – | 0.27 | 0.54 | 9.63 µM | 21.6 µM | 35.2 µM | 3.3 µM | 17.7 µM | 0.45 | 2.92 |
| CC1(C)OC2=C(C(=O)c3ccccc3C2=O)C1n1cc(-c2ccccc2)nn1 (stereo unspecified) | – | – | 3.74 | 8.01 | 8.01 µM | 1.2 µM | 2.14 µM | 1.01 µM | 1 µM | 6.67 | 7.93 |
| CCCCCCc1cn(C2C3=C(OC2(C)C)C(=O)c2ccccc2C3=O)nn1 (stereo unspecified) | – | – | 0.25 | 2.47 | 2.77 µM | 4.23 µM | 11 µM | 1.12 µM | 1.12 µM | 0.65 | 2.47 |
